Measurements of several laboratories.
Protocols differ between the studies behind these lines.
Target: Serine/threonine-protein kinase TAO1 (TAOK1, Homo sapiens, UniProt Q7L7X3)
Residues used in one study (Q7L7X3 1-1001): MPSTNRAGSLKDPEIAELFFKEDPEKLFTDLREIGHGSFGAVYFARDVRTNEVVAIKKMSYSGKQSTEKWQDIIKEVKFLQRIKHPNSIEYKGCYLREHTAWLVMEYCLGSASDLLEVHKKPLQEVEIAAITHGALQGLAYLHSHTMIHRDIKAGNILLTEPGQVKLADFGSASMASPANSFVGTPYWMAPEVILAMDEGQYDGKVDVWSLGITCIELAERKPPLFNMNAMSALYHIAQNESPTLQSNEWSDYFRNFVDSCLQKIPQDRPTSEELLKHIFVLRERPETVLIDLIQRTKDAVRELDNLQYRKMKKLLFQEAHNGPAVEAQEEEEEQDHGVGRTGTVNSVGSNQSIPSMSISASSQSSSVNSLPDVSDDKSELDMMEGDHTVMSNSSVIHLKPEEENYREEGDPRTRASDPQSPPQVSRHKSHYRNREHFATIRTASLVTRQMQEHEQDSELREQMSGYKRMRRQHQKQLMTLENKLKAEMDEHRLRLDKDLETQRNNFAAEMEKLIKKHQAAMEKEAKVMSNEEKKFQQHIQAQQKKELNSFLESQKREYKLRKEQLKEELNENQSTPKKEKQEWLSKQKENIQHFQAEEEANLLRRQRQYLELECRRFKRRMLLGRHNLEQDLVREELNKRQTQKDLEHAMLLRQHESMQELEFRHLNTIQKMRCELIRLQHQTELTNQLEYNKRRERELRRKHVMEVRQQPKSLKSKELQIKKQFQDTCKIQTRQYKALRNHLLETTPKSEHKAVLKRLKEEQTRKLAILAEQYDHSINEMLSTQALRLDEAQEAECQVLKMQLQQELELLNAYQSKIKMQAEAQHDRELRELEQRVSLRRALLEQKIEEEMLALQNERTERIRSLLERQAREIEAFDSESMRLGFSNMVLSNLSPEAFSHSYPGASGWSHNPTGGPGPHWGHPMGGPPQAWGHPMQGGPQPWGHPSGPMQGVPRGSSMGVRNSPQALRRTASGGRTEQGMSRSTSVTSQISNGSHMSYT

SMILES | observed | technique | tested at | remaining binding [%]
F[C@@H]1CCN(c2nccc(-c3cnn4ncccc34)n2)C1 | binding | – | 1 µM | 100
CN(C(=O)c1ccccc1)c1cc(N(C)c2ccc3c(c2)CCc2ccc(C(=O)NCCN4CCOCC4)cc2C3=O)ccc1F | cell-free assay | competition with immobilised ligand | 1 µM | 81
O=C(NCC1CCOCC1)c1n[nH]cc1NC(=O)c1c(F)cccc1F | binding | competition with immobilised ligand | 1 µM | 83
CNCc1ccccc1-c1csc([C@H](C)Nc2nc(C)nc3cc(OC)c(OC)cc23)c1 | cell-free assay | competition with immobilised ligand | 1 µM | 100
CN(C)c1ncc(F)c(-c2cnn3ncccc23)n1 | binding | – | 1 µM | 73
Nc1cnc(N2CCc3cc(S(=O)(=O)Nc4c(F)cc(Cl)cc4F)cc(N4CCCC4=O)c32)nc1 | cell-free assay | competition with immobilised ligand | 1 µM | 80
C[C@@H]1CCN(c2nccc(-c3cnn4ncccc34)n2)C1 | binding | – | 1 µM | 83
C=CC(=O)N1CCC(C(=O)NCC(=O)N2CCN(c3nc(-c4cnc(N)nc4C(F)F)nc(N4CCOCC4)n3)CC2)CC1 | binding | competition with immobilised ligand | 1 µM | 80
O=C(NCCCN1CCOCC1)c1ccc(Nc2nccc(-c3cc4ccccc4s3)n2)cc1 | binding | competition with immobilised ligand | 1 µM | 82
O=C(NCc1ncc(C(F)(F)F)cc1Cl)c1ccc2c(c1)C1(CCS(=O)(=O)CC1)[C@@H](C1CC1)N2S(=O)(=O)c1ccc(F)cc1 | cell-free assay | competition with immobilised ligand | 1 µM | 91
CN(C)c1nccc(-c2cnc3ncccn23)n1 | binding | – | 1 µM | 59
O=C(c1ccc(Nc2ncc(Cl)c(-c3cc4ccccc4s3)n2)cc1)N1CCC(N2CCCC2)CC1 | binding | competition with immobilised ligand | 1 µM | 50
FC(F)(F)Oc1cccc(-c2cnc3ccc(-c4ccncc4)nn23)c1 | binding | competition with immobilised ligand | 5 µM | 40
N[C@@H]1CCN(c2nccc(-c3cnn4ncccc34)n2)C1 | binding | – | 1 µM | 100
COc1cnc(Nc2cccc(S(N)(=O)=O)c2)nc1N1CCN(c2ccccc2)CC1 | binding | competition with immobilised ligand | 1 µM | 80
CC1CCCN1c1nccc(-c2cnn3ncccc23)n1 (stereo not shown) | binding | – | 1 µM | 100
O=C1NC(c2ccccn2)Sc2ccccc21 (stereo not shown) | cell-free assay | competition with immobilised ligand | 1 µM | 96
Cc1cnc(Nc2ccc(C(=O)N3CCC(N4CCCC4)CC3)cc2)nc1-c1cc2ccccc2s1 | binding | competition with immobilised ligand | 1 µM | 64
COCCOc1nc(-c2ccc(Cl)nc2)nc2c1CN(C(=O)c1ncn3ccccc13)CC2 | cell-free assay | competition with immobilised ligand | 0.1 µM | 100
COc1cnc(Nc2cccc(S(N)(=O)=O)c2)nc1N1CCN(c2ccccc2)C(=O)C1 | binding | competition with immobilised ligand | 1 µM | 86
CN(CCCC(F)(F)F)c1nccc(-c2cnn3ncccc23)n1 | binding | – | 1 µM | 100
COc1cccc(CNC(=O)c2nc3scc(COCc4ccc(C(=O)O)cc4)c3c(=O)[nH]2)c1 | cell-free assay | competition with immobilised ligand | 1 µM | 69.5
